Data set [1] deals with T1, Sodium-dependent serotonin transporter (Rattus norvegicus, UniProt P31652). The experiment in a line: Displacement of [125I]IDAM from SERT in rat brain cortex membrane. Type of data set: cell membranes. A general note: In a radioligand displacement assay an active substance lowers the binding of a labelled ligand.
For data set [2], the target named is T1, Sodium-dependent serotonin transporter.
For data set [3] the target is unchanged. Description: Displacement of [3H]MADAM from SERT in rat brain cortex membrane. Type of data set: cell membranes. The essentials:
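Paroxetine defined nonspecific binding. Bound radioactivity was collected by GF/B filtration with an ice-cold wash and beta-counted. IC50 was read graphically and Ki derived by Cheng-Prusoff. Samples run in duplicate; values are the mean of four determinations.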

Data set [4] has as its target Sodium-dependent noradrenaline transporter (Homo sapiens, UniProt P23975). The experiment in a line: Displacement of [3H]nisoxetine from human cloned NET expressed in HEK293 cells. It counts as cell-based.
Data set [5] concerns the target Sodium-dependent dopamine transporter (Homo sapiens, UniProt Q01959). The experiment in a line: Displacement of [3H]GBR-12935 from human cloned DAT expressed in HEK293 cells. It counts as cell-based.
Data set [6] in a line: Partition coefficient, log P at pH 7.4 by reverse-phase HPLC. Type of data set: physicochemical. As to conditions: octanol/water, read-out: logP. The essentials: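 Indirect log P7.4 from retention time (triplicate) on a C-18 column (5 µm, 4.6 × 150 mm) eluted with methanol/0.1 M phosphate buffer pH 7.4 (50/50) at 1 mL/min. Calibrated against seven standards dissolved in mobile phase: quinoline, phenol, benzamide, chlorpromazine, hexachlorobenzene, ADAM and MADAM. Calibration equation: y = 1.438·Ln(retention time) – 0.7301, R² 0.93.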

A short description of data set [7]: Partition coefficient, log P in n-octanol/0.02 M phosphate buffer at pH 7.4. It counts as physicochemical.

Sodium-dependent noradrenaline transporter, sequence (P23975 whole entry): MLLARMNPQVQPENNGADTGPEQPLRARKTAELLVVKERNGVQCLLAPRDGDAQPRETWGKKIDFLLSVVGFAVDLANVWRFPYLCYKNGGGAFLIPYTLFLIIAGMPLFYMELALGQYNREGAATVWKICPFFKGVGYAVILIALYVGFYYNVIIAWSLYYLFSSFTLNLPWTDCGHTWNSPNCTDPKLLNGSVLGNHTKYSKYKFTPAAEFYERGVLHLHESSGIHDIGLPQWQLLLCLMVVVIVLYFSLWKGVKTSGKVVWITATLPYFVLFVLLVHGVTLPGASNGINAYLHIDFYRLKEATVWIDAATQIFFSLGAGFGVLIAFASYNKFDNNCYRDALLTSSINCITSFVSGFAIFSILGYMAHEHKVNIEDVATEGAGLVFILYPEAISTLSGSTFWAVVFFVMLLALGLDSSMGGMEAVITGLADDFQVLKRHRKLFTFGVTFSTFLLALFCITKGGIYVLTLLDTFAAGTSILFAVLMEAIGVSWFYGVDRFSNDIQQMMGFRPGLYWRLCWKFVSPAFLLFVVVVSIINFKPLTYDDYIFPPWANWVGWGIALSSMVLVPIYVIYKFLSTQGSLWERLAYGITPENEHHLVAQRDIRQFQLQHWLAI
Sodium-dependent dopamine transporter, sequence (Q01959 whole entry): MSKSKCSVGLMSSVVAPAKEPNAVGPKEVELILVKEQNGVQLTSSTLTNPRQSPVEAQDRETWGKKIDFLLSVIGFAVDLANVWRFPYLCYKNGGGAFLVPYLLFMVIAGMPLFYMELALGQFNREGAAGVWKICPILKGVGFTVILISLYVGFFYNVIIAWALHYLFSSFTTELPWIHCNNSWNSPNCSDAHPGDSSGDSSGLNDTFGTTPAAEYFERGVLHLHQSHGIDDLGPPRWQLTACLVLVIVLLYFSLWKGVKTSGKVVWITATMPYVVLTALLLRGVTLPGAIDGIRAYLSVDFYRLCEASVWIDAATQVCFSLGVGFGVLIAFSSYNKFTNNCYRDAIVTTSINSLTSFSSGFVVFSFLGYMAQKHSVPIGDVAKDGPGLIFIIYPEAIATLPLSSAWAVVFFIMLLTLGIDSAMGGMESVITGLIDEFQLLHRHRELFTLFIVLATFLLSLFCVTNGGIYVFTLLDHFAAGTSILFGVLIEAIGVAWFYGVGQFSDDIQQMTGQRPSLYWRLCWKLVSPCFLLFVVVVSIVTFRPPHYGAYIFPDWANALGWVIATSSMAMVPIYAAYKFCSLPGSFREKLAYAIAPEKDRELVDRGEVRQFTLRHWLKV
T1 sequence (P31652 whole entry): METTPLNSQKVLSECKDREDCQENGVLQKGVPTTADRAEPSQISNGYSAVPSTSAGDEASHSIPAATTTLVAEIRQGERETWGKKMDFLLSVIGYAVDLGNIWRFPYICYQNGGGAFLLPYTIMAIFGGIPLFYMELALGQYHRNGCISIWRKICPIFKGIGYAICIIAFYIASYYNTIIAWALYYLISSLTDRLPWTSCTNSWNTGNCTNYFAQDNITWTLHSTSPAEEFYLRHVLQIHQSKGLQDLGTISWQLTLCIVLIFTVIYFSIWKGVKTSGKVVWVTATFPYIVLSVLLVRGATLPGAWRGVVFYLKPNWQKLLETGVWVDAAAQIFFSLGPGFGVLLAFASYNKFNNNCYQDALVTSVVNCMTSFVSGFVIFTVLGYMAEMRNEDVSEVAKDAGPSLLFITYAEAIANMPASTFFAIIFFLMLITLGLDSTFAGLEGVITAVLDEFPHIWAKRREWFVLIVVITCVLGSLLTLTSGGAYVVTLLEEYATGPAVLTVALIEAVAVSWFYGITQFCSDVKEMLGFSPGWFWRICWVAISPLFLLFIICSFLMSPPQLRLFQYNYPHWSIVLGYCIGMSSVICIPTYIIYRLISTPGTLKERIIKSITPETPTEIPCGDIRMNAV

For the compound `CN(C)Cc1ccccc1Sc1ccccc1NC(=O)c1ccc(F)cc1`, the Ki in data set [1] came out at 34 nM.
Turning to `CN(C)Cc1ccccc1Sc1ccc(I)cc1CO`, the inhibition constant (Ki) in data set [2] amounted to 0.1 nM.
In data set [1], `CN(C)Cc1ccccc1Sc1ccc(I)cc1NC(=O)c1ccc(F)cc1` showed a Ki of 193 nM.
On to `CNCc1ccccc1Sc1ccc(C)cc1NCc1ccc(F)cc1`, for which the Ki was greater than 100 nM in data set [3], greater than 1000 nM in data set [4] and greater than 2000 nM in data set [5].
With `Cc1ccc(Sc2ccccc2CN(C)C)c(NC(=O)c2ccc(F)cc2)c1`, the Ki was 14.3 nM in data set [3], greater than 5200 nM in data set [4] and greater than 1000 nM in data set [5]. Further, in data set [6], the chromatographic logD is 2.99.
With `CN(C)Cc1ccccc1Sc1ccc(Br)cc1NC(=O)c1ccc(F)cc1`, the affinity in data set [1], expressed as Ki, was 8 nM.
Turning to `Cc1ccc(Sc2ccccc2CN(C)C)c(NCc2ccc(F)cc2)c1`, the Ki in data set [3] was 10.1 nM; in data set [4], greater than 1200 nM; in data set [5] it was greater than 1500 nM. Also, the chromatographic logD in data set [6] was found to be 4.7.
`CNCc1ccccc1Sc1ccc(C)cc1NC(=O)c1ccc(F)cc1`: the figures for the inhibition constant (Ki) in data set [3], in data set [4] and in data set [5] were greater than 500 nM, greater than 2500 nM and greater than 1000 nM, respectively.
With `CN(C)Cc1ccccc1Sc1ccc(I)cc1N`, the logD in data set [7] amounted to 2.52.
Take `Cc1ccc(Sc2ccccc2CN(C)C)c(NCc2ccc([N+](=O)[O-])cc2)c1`: the Ki in data set [3] is 60 nM; in data set [4], greater than 1900 nM; in data set [5], greater than 1000 nM.
`Cc1ccc(Sc2ccccc2CN(C)C)c(N)c1` registered a log distribution coefficient (logD) in data set [7] of 2.46. Also, the Ki in data set [4] is 325 nM; in data set [5], greater than 1000 nM.
`CN(C)Cc1ccccc1Sc1ccc(Cl)cc1NC(=O)c1ccc(F)cc1`: in data set [1], the affinity corresponds to a Ki of 0.9 nM.
With `Cc1ccc(Sc2ccccc2CN(C)C)c(NC(=O)c2ccc([N+](=O)[O-])cc2)c1`, the Ki in data set [3] is greater than 100 nM; in data set [4] it was greater than 1000 nM; in data set [5] it was greater than 1000 nM.

By Ki is commonly meant the dissociation constant of the complex between target and ligand, obtained from inhibition or displacement. The term logD denotes the decadic logarithm of the distribution of all forms, ionised or not, between an organic phase and buffer at a given pH. A higher logD goes with higher lipophilicity.

The values above are taken from ChEMBL document CHEMBL1152212, “Docking study, synthesis, and in vitro evaluation of fluoro-MADAM derivatives as SERT ligands for PET imaging” (Bioorg Med Chem, 2008).
